# High-throughput results deposited in PubChem BioAssay by The Scripps Research Institute Molecular Screening Center.
# S1P4 ag = S1P4 receptor agonists, primary screen, cell-based; Sphingosine 1-phosphate receptor 4 (Homo sapiens), O95977; S1P4-expressing cell line, agonist reporter assay; activation, % at 4.98 µM; actives 0.35% (n = 220,000); in the data active means activation above about 11%;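 further: 0% = DMSO vehicle and 100% = reference agonist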
# S1P4 antag = S1P4 receptor antagonists, primary screen, cell-based. Sphingosine 1-phosphate receptor 4 (Homo sapiens), O95977. S1P4-expressing cells, antagonist mode, reporter read-out. inhibition, % at 4.98 µM. actives 0.26% (n = 220,000). AID 1510, 2009; in the data active means inhibition above about 29%;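 further: 0% = wells stimulated with agonist and 100% = vehicle wells without agonist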
# NPY-Y2 PAM-ag = NPY-Y2 potentiators or agonists, primary screen, cell-based; Neuropeptide Y receptor type 2 (Homo sapiens), P49146; cells expressing NPY-Y2, potentiator/agonist read-out; activation, % at 3.6 µM; actives 0.45% (n = 220,000); in the data active means activation above about 27%;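 further: cells stimulated with NPY near EC25 plus isoproterenol at EC100; 0% = vehicle plus submaximal agonist and 100% = vehicle plus saturating agonist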
# Target sequence (P49146 whole entry, looked up): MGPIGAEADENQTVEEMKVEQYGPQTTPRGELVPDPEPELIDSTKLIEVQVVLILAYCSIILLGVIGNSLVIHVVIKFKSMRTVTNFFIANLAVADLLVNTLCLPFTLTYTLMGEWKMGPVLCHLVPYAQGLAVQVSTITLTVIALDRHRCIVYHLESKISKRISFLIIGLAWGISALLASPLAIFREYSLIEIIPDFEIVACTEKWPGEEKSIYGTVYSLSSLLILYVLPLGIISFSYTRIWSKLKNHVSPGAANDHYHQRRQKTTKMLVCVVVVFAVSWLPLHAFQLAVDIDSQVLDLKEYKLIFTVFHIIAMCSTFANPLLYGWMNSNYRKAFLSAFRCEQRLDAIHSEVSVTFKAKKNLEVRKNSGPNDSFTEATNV
# NPY1 pot ag = NPY-Y1 receptor potentiators or agonists, primary screen, cell-based. Neuropeptide Y receptor type 1 (Homo sapiens), P25929. NPY-Y1 expressing cells, potentiator/agonist activation. activation, % at 3.6 µM. actives 0.37% (n = 220,000). AID 1304, 2008; in the data active means activation above about 33%, passing the limit was not always enough;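 further: cells stimulated with NPY at EC10 then isoproterenol at EC100; 0% = low agonist plus stimulus and 100% = saturating agonist plus stimulus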
# Target sequence (P25929 whole entry, looked up): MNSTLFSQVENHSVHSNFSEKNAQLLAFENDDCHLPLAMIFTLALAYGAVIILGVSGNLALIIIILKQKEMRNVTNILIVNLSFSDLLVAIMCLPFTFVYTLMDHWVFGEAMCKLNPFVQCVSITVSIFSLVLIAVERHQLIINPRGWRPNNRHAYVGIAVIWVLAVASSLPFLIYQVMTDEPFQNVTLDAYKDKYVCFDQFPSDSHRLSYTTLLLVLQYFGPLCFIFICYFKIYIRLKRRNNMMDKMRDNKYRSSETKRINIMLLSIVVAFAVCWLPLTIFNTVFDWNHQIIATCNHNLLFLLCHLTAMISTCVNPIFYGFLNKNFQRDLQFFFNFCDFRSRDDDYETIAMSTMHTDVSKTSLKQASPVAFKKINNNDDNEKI
# NPY-Y2 antag = NPY-Y2 receptor antagonists, primary screen, cell-based; inhibition, % at 2.7 µM; NPY-Y2 expressing cells, antagonist mode; Neuropeptide Y receptor type 2 (Homo sapiens), P49146; actives 0.99% (n = 140,000); in the data active means inhibition above about 17%;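 further: 0% = vehicle with agonist challenge and 100% = reference antagonist with challenge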
# NPY Y1 blocker = NPY-Y1 receptor antagonists, primary screen, cell-based | AID 1040, 2008 | actives 1% (n = 200,000) | inhibition, % at 3.6 µM | Neuropeptide Y receptor type 1 (Homo sapiens), P25929 | HEK293-CNG Y1 cells, membrane potential fluorescence; NPY at EC95, then isoproterenol;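 active means inhibition above the campaign mean inhibition of all tested compounds plus 3 SD, cut at about 20% in these data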;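 further: 0% = DMSO wells given NPY plus isoproterenol and 100% = isoproterenol alone without NPY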
#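 Test system: HEK293 cells co-expressing NPY Y1 receptor and cyclic-nucleotide gated channel; Also added: NPY (25 nM), isoproterenol (1 µM), Ro 20-1724 (25 µM); Compound dosing: one concentration, 3.6 µM, in 0.4% DMSO; Timing: dye 3 h, compound 60 min room temperature, stimulation 45 min; Technique: Membrane-potential fluorescent dye readout.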
# NPY-Y2 confirm = NPY-Y2 potentiators or agonists, confirmation, cell-based. AID 1539, 2009. cell-based NPY-Y2 potentiator/agonist assay. actives 20% (n = 450). shares compounds with NPY-Y2 PAM-ag. activation, % at 3.6 µM; in the data active means activation above about 33%
# NPY-Y1 counter = NPY-Y1 potentiators or agonists, counter-screen for NPY-Y2 potentiator project, cell-based, fluorescence; shares compounds with NPY-Y2 PAM-ag; Y1 HEK293-CNG cells, membrane potential fluorescence; activation, % at 3.6 µM; actives 20% (n = 450); in the data active means activation above about 45%;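 further: cells stimulated with submaximal NPY then isoproterenol with phosphodiesterase inhibitor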
# NPY-Y1 ag 2 = NPY-Y1 direct agonists, selectivity assay for NPY-Y2 potentiator project, cell-based, fluorescence; shares compounds with NPY-Y2 PAM-ag; HEK293 Y1-CNGC, membrane potential fluorescence, agonism; activation, % at 3.6 µM; actives 37% (n = 450);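 active means activation above the mean of DMSO-only control wells plus 3 SD, cut at about 18% in these data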;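 further: cells stimulated with 1 µM isoproterenol plus the PDE inhibitor Ro 20-1724; 0% = isoproterenol with DMSO and no NPY and 100% = 40 nM NPY; Y1 agonists lower the membrane potential dye signal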
# CNGC inh = CNGC cAMP sensor activity inhibitors, counter-screen for NPY-Y2 potentiator project, cell-based, HEK293-CNG parental, membrane potential fluorescence; shares compounds with NPY-Y2 PAM-ag; isoproterenol cAMP; inhibition, % at 3.6 µM; actives 32% (n = 450); AID 1703, 2009;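 active means inhibition above the control-well mean plus 3 SD of those wells, cut at about 22% in these data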;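 further: 0% = DMSO with isoproterenol and 100% = DMSO without isoproterenol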
# NPY-Y2 ag 2 = NPY-Y2 direct agonists, counter-screen for NPY-Y2 potentiator project, cell-based, fluorescence | actives 56% (n = 450) | shares compounds with NPY-Y2 PAM-ag | activation, % at 3.6 µM | HEK293 Y2/CNGC cells, membrane potential fluorescence, agonist mode | AID 1710, 2009;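 active means activation above the mean of solvent-only control wells plus 3 SD, cut at about 10% in these data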;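 further: cells stimulated by isoproterenol with no NPY added so direct agonism is tested; 0% = DMSO with isoproterenol alone and 100% = NPY at EC100 plus isoproterenol; agonism lowers probe fluorescence through less cAMP and CNG channel opening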
# Numbers without * were called inactive; · = no result shown. This is a sample that favours compounds with a hit; in the whole collection about 2.4% have one here.
SMILES,S1P4 ag,S1P4 antag,NPY-Y2 PAM-ag,NPY1 pot ag,NPY-Y2 antag,NPY Y1 blocker,NPY-Y2 confirm,NPY-Y1 counter,NPY-Y1 ag 2,CNGC inh,NPY-Y2 ag 2
CCn1[nH]c(=O)c(=Nc2c(C)n(C)n(-c3ccccc3)c2=O)cc1-c1ccc(Cl)cc1,2.3,-2.6,41.5*,52.6,1.2,-7.2,38.2*,59.6*,42.9*,53.0*,30.3*
COC(=O)/C=C/C(=O)Nc1ccc(O)c(Cl)c1,0.1,-13.1,-5.9,-10.8,0.1,-1.6,·,·,·,·,·
CN(C)S(=O)(=O)Oc1cccc(C(=O)Nc2ccc(Cl)cc2)c1,0.9,-17.9,48.1*,40.2,1.7,-8.9,-3.9,-36.4,-21.4,-11.6,-7.0
COC(=O)c1ccsc1NC(=O)C1=COCCO1,0.9,-20.2,50.7*,-3.5,0.4,-8.7,-5.5,-3.3,-11.9,-9.4,-7.2
Nc1ccc(S(=O)(=O)N2CCCC2)cc1,-2.7,-3.7,10.9,14.5,4.6,1.0,·,·,·,·,·
Cc1c(CN(C)C)c2c(n1Cc1ccccc1)C(=O)c1ccc(Br)cc1-2,-4.9,-7.2,27.5*,26.2,-0.9,-2.7,25.3,28.3,35.2*,24.0*,28.7*
COc1cccc(C(=O)O/N=C2\CCS(=O)(=O)c3sccc32)c1,0.4,-1.1,-10.7,2.7,·,-2.6,·,·,·,·,·
Oc1ccccc1N=Nc1nc(-c2ccccc2)c(-c2ccccc2)[nH]1,-3.9,24.0,44.9*,47.5,-9.1,-1.6,57.1*,69.2*,63.6*,61.3*,63.5*
CN(C)CCCN(C(=O)c1ccc(Br)s1)c1nc2cc3c(cc2s1)OCO3,0.7,-4.2,43.3*,31.2,·,7.7,66.5*,78.9*,55.0*,66.0*,62.9*
Cc1ccc2nc(NC(=O)Cc3cccs3)sc2c1,-2.1,-5.1,21.2,31.8,-3.8,-11.0,·,·,·,·,·
CCOC(=O)C1CCN(c2ncnc3c2cnn3-c2ccc(Cl)cc2)CC1,0.6,-14.6,48.0*,-1.5,9.0,2.0,-21.2,-34.4,-7.5,-11.8,4.9
CC(C)(C)N(NC(=O)c1ccccc1)C(=O)c1ccc(C(=O)N(NC(=O)c2ccccc2)C(C)(C)C)cc1,1.4,-23.9,8.1,-7.4,1.7,4.0,·,·,·,·,·
CCC1CCCCN1C(=O)CSc1nc2ccsc2c(=O)n1Cc1ccccc1 (configuration not stated),2.5,-11.8,-14.6,0.0,15.2,18.4,·,·,·,·,·
CCn1c2ccccc2c2cc(NC(=O)CSc3nnc(-c4ccccc4OC)n3N)ccc21,2.4,4.9,43.0*,14.6,-4.7,-10.2,11.4,14.8,19.3*,16.6,16.0*
CCOc1cc(C(=S)N2CCOCC2)ccc1OS(=O)(=O)c1ccc(NC(C)=O)cc1,1.3,-21.9,32.8*,7.8,10.1,5.5,5.3,-15.7,-9.9,-2.1,-5.7
CSc1cccc(NC(=O)CSc2nnc(C)s2)c1,0.7,-3.1,-17.5,-7.5,2.7,10.6,·,·,·,·,·
COc1ccc2nc(NC(=O)CSc3nccc(C)n3)sc2c1,2.0,-11.8,35.0*,19.7,-6.3,-10.4,24.6,45.9*,53.3*,39.9*,51.4*
O=C(Nc1ccc(S(=O)(=O)Nc2ncccn2)cc1)c1ccc(Br)s1,-0.7,-23.5,27.7*,11.6,1.3,-0.4,3.1,5.2,10.3,6.8,9.1
O=[N+]([O-])c1ccc(N2CCN(S(=O)(=O)c3ccccc3)CC2)c2cccnc12,0.3,-2.1,-4.4,10.4,·,-3.7,·,·,·,·,·
Cc1cc(C)nc(N2CCCC(C(=O)NCc3ccc4c(c3)OCO4)C2)n1 (configuration not stated),0.6,7.4,72.4*,-5.5,·,7.6,-9.7,-8.9,-10.8,-8.0,-3.2
COC(=O)c1cc2occc2n1Cc1nc(-c2ccccc2F)oc1C,0.6,-11.5,-14.6,8.8,·,·,·,·,·,·,·
CCS(=O)(=O)c1nc(S(=O)(=O)c2ccc(Cl)cc2)c(NCc2ccccn2)s1,-0.4,-16.6,-5.4,-3.7,·,-2.3,·,·,·,·,·
Cc1ccc2nc(SCC(=O)NC3CCCc4ccccc43)[nH]c2c1 (configuration not stated),-0.6,-6.9,-8.4,-6.3,3.3,3.7,·,·,·,·,·
Cc1ccc(NC(=O)CCn2c(=O)[nH]c3ccsc3c2=O)cc1,1.5,-10.5,-19.2,-0.7,·,4.3,·,·,·,·,·
Cc1ccc2sc(N(CCCN(C)C)C(=O)c3ccc(Br)s3)nc2c1C,-3.1,18.7,52.2*,29.0,·,16.8,69.3*,77.7*,84.0*,62.4*,64.7*
SMILES,S1P4 ag,S1P4 antag,NPY-Y2 PAM-ag,NPY1 pot ag,NPY-Y2 antag,NPY Y1 blocker,NPY-Y2 confirm,NPY-Y1 counter,NPY-Y1 ag 2,CNGC inh,NPY-Y2 ag 2
CC1(C)C(=O)Nc2ccccc2N1C(=O)CN1C(=O)C(=O)N(C2CCCC2)C1=O,0.9,-11.0,0.1,22.6,·,-3.3,·,·,·,·,·
CCOC(=O)c1cnn(-c2nc(-c3ccc(F)cc3)cs2)c1C(F)(F)F,1.1,-23.4,-0.9,-10.8,5.6,9.1,·,·,·,·,·
Cc1ccc(O)c(-c2cc(-c3ccccc3[N+](=O)[O-])[nH]n2)c1,0.3,9.4,35.0*,31.2,-6.9,-12.3,34.5*,37.9,35.6*,33.4*,34.5*
O=C1C(=O)N(CCc2c[nH]c3ccccc23)C(c2cccnc2)/C1=C(/O)c1ccccc1 (configuration not stated),-0.7,-1.4,5.2,-7.2,·,0.8,·,·,·,·,·
O=C1c2ccccc2-c2onc3ccc(NCCCn4ccnc4)c1c23,-2.1,-2.1,38.4*,38.3,33.6*,9.2,-3.3,-6.3,-10.8,-9.6,2.8
CC(=O)Nc1ccc(N=Cc2nc(-c3ccc(C)cc3)oc2O)cc1,1.1,-3.1,-7.5,-4.2,0.3,1.2,·,·,·,·,·
COc1ccc(OC)c(S(=O)(=O)N2CCC(C(=O)NCCC3=CCCCC3)CC2)c1,0.1,-4.7,-6.8,-11.9,6.9,1.1,·,·,·,·,·
